GPR7 antag: GPR7 receptor antagonists, primary screen, cell-based, fluorescence, single concentration; GPR7-expressing cells, fluorescence antagonist assay; inhibition, % at 4.4 µM; hit rate 1.1% among 290,000; AID 1861, 2009; in the data active means inhibition above about 16%, passing the limit was not always enough;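 further: cells stimulated with the agonist NPW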
LANA-H2B inh: blockers of LANA interaction with H2A/H2B – biochemical, FP readout, HTS, primary screen | inhibition, % (concentration not given with the values) | hit rate 0.6% among 320,000 | cell-free LANA-H2A/H2B peptide, fluorescence polarization | Protein LANA1 (Human herpesvirus 8 type P (isolate GK18)), Q9QR71 | AID 2629, 2010; in the data active means inhibition mostly above about 10%, no sharp cut-off; inactive means mostly below about 6.7%
TAAR1 antagonist: human TAAR1 antagonists, primary screen, Fluo-8 calcium fluorescence, CHO RD-HGA16 cells. antagonist. hit rate 1.5% among 360,000. inhibition, % at 3 µM. Trace amine-associated receptor 1 (Homo sapiens), Q96RJ0. AID 624466, 2012;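 active means inhibition above a per-plate cutoff, the mean inhibition of test compounds on that plate plus 3 SD, cut at about 49% in these data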
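System: CHO RD-HGA16 cells bearing hTAAR1. Reagent: EC80 β-phenethylamine stimulus. Schedule: seeding 17-24 h prior, 75-min 37 °C, 30-min RT dye loading. Signal: Fluo-8 intracellular calcium dye fluorescence, real-time kinetic reads. Read-out: % inhibition from peak post-agonist over basal fluorescence ratio. Benchmarks: vehicle wells and EC80 agonist wells. Replicates: n of 1.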
zfTRPN1 agonist: zebrafish TRPN1 channel agonists, primary screen, cell-based, HEK293, calcium fluorescence. HEK293 zebrafish TRPN1-YFP, Fluo-8 calcium fluorescence; 100% = response to 87 µM carbachol. AID 1424, 2008. activation, % at 3 µM. hit rate 0.18% among 220,000. transient receptor potential cation channel N1 (TRPN1/NompC), Danio rerio;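 active means activation above its plate's cutoff, the mean activation of test wells on that plate plus 3 SD, cut at about 19% in these data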
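Control set: carbachol 87 µM as high control, DMSO as low control; system: HEK293 stable line with zebrafish TRPN1-YFP; read-out: % activation versus carbachol response; detection: intracellular calcium fluorescence with Fluo-8; doses: single test compound dose, 3 µM nominal, 0.3% DMSO; schedule: dye 1 h 37 °C plus 30 min RT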
TAAR1 agonist: human TAAR1 agonists, primary screen, Fluo-8 calcium fluorescence, CHO RD-HGA16 cells | hit rate 0.99% among 360,000 | activation, % at 3 µM | vehicle wells 0%, saturating PEA agonist 100%;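 active means activation above the mean activation of all test compounds in the run plus 3 SD, cut at about 38% in these data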
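Test system: RD-HGA16 (CHO) cells co-expressing Gα16 and hTAAR1 | Doses: Single dose, 3 µM | Schedule: 17-24 h seeding, 75 min 37 °C dye, 30 min RT | Evaluation: % activation from peak over basal fluorescence ratio, DMSO-to-PEA scaled | Technique: Kinetic Fluo-8 calcium fluorescence | Benchmarks: Low control DMSO, high control PEA (EC100)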
TRPML3 ag: human TRPML3 channel agonists, primary screen, cell-based, HEK293 TRPML3-YFP, Fluo-8 calcium fluorescence, 3 µM | 100% = the carbachol control signal | hit rate 0.29% among 220,000 | activation, % at 3 µM | AID 1448, 2008 | Mucolipin-3 (Homo sapiens), Q8TDD5;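 active means activation above its plate's cutoff, the mean activation of the plate's test wells plus 3 SD, cut at about 12% in these data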
Target sequence (Q8TDD5 whole entry, looked up): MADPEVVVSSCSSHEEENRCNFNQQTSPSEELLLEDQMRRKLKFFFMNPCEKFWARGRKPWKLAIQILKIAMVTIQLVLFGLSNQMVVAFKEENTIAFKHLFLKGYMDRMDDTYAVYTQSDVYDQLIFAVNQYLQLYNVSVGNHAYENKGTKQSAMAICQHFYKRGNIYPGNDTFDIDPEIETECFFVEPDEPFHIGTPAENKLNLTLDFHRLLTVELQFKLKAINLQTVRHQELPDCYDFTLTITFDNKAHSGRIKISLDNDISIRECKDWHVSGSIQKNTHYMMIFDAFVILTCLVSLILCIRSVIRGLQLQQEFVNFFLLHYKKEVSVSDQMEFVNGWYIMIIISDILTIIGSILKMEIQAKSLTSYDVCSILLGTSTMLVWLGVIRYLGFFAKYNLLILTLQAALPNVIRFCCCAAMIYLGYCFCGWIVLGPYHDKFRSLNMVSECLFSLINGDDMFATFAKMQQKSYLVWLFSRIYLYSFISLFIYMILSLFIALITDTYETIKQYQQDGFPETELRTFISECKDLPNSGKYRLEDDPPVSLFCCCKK
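Test system: HEK293 cells stably carrying human TRPML3-YFP; Doses: single dose, 3 µM final nominal compound, 0.3% DMSO final; Schedule: dye loading 1 h 37 °C then 30 min ambient, 125 s read; Technique: Fluo-8 calcium fluorescence; Benchmarks: high control carbachol 87 µM, low control DMSO.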
TAAR1 nonsel count: nonselective antagonists in TAAR1 counter-screen cells, counter-screen for hTAAR1 antagonist project, cell-based, fluorescence, calcium | hit rate 77% among 2,400 | inhibition, % at 3 µM | shares compounds with TAAR1 antagonist | counterscreen cell line, antagonist mode | AID 651780, 2012; in the data active means inhibition above about 22%;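 further: CHO-Ga16 host cells stimulated with ATP at an EC80 level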
TAAR1 antag conf: human TAAR1 antagonists, retest of hits, confirmation, cell-based, fluorescence; shares compounds with TAAR1 antagonist; inhibition, % at 3 µM; hit rate 40% among 2,400; TAAR1-expressing cells, fluorescence antagonist read-out; AID 651785, 2012; in the data active means inhibition above about 49%;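 further: CHO-Ga16 host cells challenged with agonist PEA near its EC80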
Ga16 ag counter: calcium activation in Ga16-expressing cells, counter-screen for TAAR1 antagonist project, cell-based, fluorescence; agonist counterscreen; shares compounds with TAAR1 antagonist; activation, % at 3 µM; hit rate 18% among 2,400; in the data active means activation above about 12%
TAAR1 ag count: TAAR1 activation by candidate antagonists – cell-based, fluorescence, counter-screen for TAAR1 antagonist project. shares compounds with TAAR1 antagonist. hTAAR1 cell line, agonist mode. activation, % at 3 µM. hit rate 2% among 2,400. AID 651955, 2012; in the data active means activation above about 37%;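 further: CHO cells stably expressing TAAR1 with calcium dye readout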
Hits are given with their value. Only some compounds are listed: those with a hit (about 3.4% of all), similar ones and a draw of the others.

For CC1(C)CC(=O)C=C(c2ccc(COC(=O)c3ccc(Br)cc3)cc2)C1=O the results were TAAR1 antagonist inactive and TAAR1 agonist inactive.
Screening CC(=O)c1ccc(NC(=O)c2ccc(NC(=O)CCS(=O)(=O)c3cccs3)cc2)cc1 returned GPR7 antag inactive, LANA-H2B inh inactive, TAAR1 antagonist 86.5, zfTRPN1 agonist inactive, TAAR1 agonist inactive, TRPML3 ag inactive, TAAR1 nonsel count 39.8, TAAR1 antag conf 64.2, Ga16 ag counter 14.7 and TAAR1 ag count inactive.
Screening CC(=O)N1c2ccc(S(=O)(=O)N(C)c3cc(C)ccc3C)cc2CC1C (stereo not given) returned GPR7 antag inactive, LANA-H2B inh inactive, TAAR1 antagonist inactive and TAAR1 agonist inactive.
For COc1cccc(-c2csc(N3CCN(C(=S)NCC(C)C)CC3)n2)c1 the results were GPR7 antag inactive, LANA-H2B inh inactive, TAAR1 antagonist 65, TAAR1 agonist inactive, TAAR1 nonsel count 42, TAAR1 antag conf inactive, Ga16 ag counter inactive and TAAR1 ag count inactive.
`CN(C(=O)c1ccc2c(c1)SC1=NS(=O)(=O)CCN12)C(c1ccccc1)c1ccccc1` gave GPR7 antag inactive, LANA-H2B inh inactive, TAAR1 antagonist 69.5, zfTRPN1 agonist inactive, TAAR1 agonist inactive, TRPML3 ag inactive, TAAR1 nonsel count 30.7, TAAR1 antag conf 53.2, Ga16 ag counter inactive and TAAR1 ag count inactive.
For CC(=O)OC1CCC2C3CCc4cc(O)ccc4C3CCC12C (stereo not given) the results were TAAR1 antagonist inactive and TAAR1 agonist inactive.
`COc1ccc(C(O)c2cnc(C)n2Cc2ccccc2)cc1` (stereo not given) gave TAAR1 antagonist inactive and TAAR1 agonist inactive.
Cc1ccc(NCN2C(=O)c3ccccc3C2=O)c(C)n1 was read as TAAR1 antagonist inactive and TAAR1 agonist inactive.
`C[C@@H]1ON(C)[C@H]2C[C@H]3c4[nH]c5c(-c6ccc(C(F)(F)F)cc6)cccc5c4CCN3C(=O)[C@@H]12` gave TAAR1 antagonist inactive and TAAR1 agonist inactive.
COc1ccc(C(=O)Nc2ccc(N3CCN(C(=O)c4ccccc4C)CC3)cc2)cc1 was read as GPR7 antag inactive, LANA-H2B inh inactive, TAAR1 antagonist 65, TAAR1 agonist inactive, TAAR1 nonsel count 24, TAAR1 antag conf inactive, Ga16 ag counter 14 and TAAR1 ag count inactive.
Screening Cc1ccccc1-c1cc(C(=O)NCc2cccc(Br)c2)nn1CC1CC(c2cccc([N+](=O)[O-])c2)=NO1 (stereo not given) returned LANA-H2B inh inactive, TAAR1 antagonist inactive and TAAR1 agonist inactive.
COc1cc(/C=N\NC(=O)c2ccc(-c3ccccc3)cc2)cc(OC)c1O was read as GPR7 antag inactive, LANA-H2B inh inactive, TAAR1 antagonist inactive and TAAR1 agonist inactive.
`Cc1ccc(-c2nc(CS(=O)CC(=O)NCCCN3CCN(Cc4ccccc4)CC3)c(C)o2)cc1` (stereo not given) gave GPR7 antag inactive, LANA-H2B inh inactive, TAAR1 antagonist inactive and TAAR1 agonist inactive.
`Oc1ccc(Cl)c(CN2CCN(c3ncc(Cc4ccccc4)cn3)CC2)c1` gave TAAR1 antagonist inactive and TAAR1 agonist inactive.
For COC(=O)C1=C(C)N(Cc2cccc(C(F)(F)F)c2)C(=NCC2CC2)NC1c1ccccc1C(F)(F)F (stereo not given) the results were TAAR1 antagonist inactive and TAAR1 agonist inactive.
Screening COc1ccc(Cl)cc1NC(=O)COC(=O)/C=C/c1c(C)nn(C2CCS(=O)(=O)C2)c1Cl (stereo not given) returned GPR7 antag inactive, LANA-H2B inh inactive, TAAR1 antagonist 53, zfTRPN1 agonist inactive, TAAR1 agonist inactive, TRPML3 ag inactive, TAAR1 nonsel count 42, TAAR1 antag conf inactive, Ga16 ag counter 13 and TAAR1 ag count inactive.
Screening COc1ccc(C2SCCN2C(=S)Nc2ccc(F)cc2)cc1 (stereo not given) returned GPR7 antag inactive, LANA-H2B inh inactive, TAAR1 antagonist inactive, zfTRPN1 agonist inactive, TAAR1 agonist inactive and TRPML3 ag inactive.
Screening COc1ccc(CCn2c(C)cc(C(=O)CSc3nc(N)cc(=O)[nH]3)c2C)cc1 returned GPR7 antag inactive, TAAR1 antagonist 51, zfTRPN1 agonist inactive, TAAR1 agonist inactive, TRPML3 ag inactive, TAAR1 nonsel count 37, TAAR1 antag conf inactive, Ga16 ag counter inactive and TAAR1 ag count inactive.
`CN1/C(=C\C=Nc2ccc3ccccc3c2)C(C)(C)c2ccccc21` gave GPR7 antag inactive, LANA-H2B inh inactive, zfTRPN1 agonist inactive and TRPML3 ag inactive.
O=C(COC(=O)c1ccccc1C(=O)c1ccc(Cl)c([N+](=O)[O-])c1)NC1CCCCCC1 was read as GPR7 antag 30.2, LANA-H2B inh inactive, TAAR1 antagonist 73.8, zfTRPN1 agonist inactive, TAAR1 agonist inactive, TRPML3 ag inactive, TAAR1 nonsel count 34.9, TAAR1 antag conf 53.7, Ga16 ag counter inactive and TAAR1 ag count inactive.
O=C(COC(=O)c1c2c(nc3ccccc13)CCCC2)c1cccs1 was read as GPR7 antag inactive, LANA-H2B inh inactive, TAAR1 antagonist 53, zfTRPN1 agonist inactive, TAAR1 agonist inactive, TRPML3 ag inactive, TAAR1 nonsel count 26, TAAR1 antag conf inactive, Ga16 ag counter inactive and TAAR1 ag count inactive.
CCN(CC)c1ccc(NC(=O)/C=C/c2cc(Br)ccc2OC)cc1 was read as GPR7 antag inactive, LANA-H2B inh inactive, TAAR1 antagonist 74, zfTRPN1 agonist inactive, TAAR1 agonist inactive, TRPML3 ag inactive, TAAR1 nonsel count inactive, TAAR1 antag conf inactive, Ga16 ag counter inactive and TAAR1 ag count inactive.
